Consider 34 compounds from ChEMBL document CHEMBL1938380, “Indole RSK inhibitors. Part 1: discovery and initial SAR” (Bioorg Med Chem Lett, 2012).

Experiment [1] addresses T1, Ribosomal protein S6 kinase alpha-3 (Homo sapiens, UniProt P51812). The experiment can be described thus: Inhibition of RSK2 phosphorylation by luminescence assay. Put shortly: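 Soluble RSK2 enzyme; its phosphorylation activity was read out in a luminescent kinase assay format adapted from a published method.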
The target of experiment [2] is T1, Ribosomal protein S6 kinase alpha-3. The experiment can be described thus: Inhibition of RSK2-mediated CREB phosphorylation in HeLa cells expressing luciferase reporter gene. It counts as cell-based.

T1 sequence (P51812 whole entry): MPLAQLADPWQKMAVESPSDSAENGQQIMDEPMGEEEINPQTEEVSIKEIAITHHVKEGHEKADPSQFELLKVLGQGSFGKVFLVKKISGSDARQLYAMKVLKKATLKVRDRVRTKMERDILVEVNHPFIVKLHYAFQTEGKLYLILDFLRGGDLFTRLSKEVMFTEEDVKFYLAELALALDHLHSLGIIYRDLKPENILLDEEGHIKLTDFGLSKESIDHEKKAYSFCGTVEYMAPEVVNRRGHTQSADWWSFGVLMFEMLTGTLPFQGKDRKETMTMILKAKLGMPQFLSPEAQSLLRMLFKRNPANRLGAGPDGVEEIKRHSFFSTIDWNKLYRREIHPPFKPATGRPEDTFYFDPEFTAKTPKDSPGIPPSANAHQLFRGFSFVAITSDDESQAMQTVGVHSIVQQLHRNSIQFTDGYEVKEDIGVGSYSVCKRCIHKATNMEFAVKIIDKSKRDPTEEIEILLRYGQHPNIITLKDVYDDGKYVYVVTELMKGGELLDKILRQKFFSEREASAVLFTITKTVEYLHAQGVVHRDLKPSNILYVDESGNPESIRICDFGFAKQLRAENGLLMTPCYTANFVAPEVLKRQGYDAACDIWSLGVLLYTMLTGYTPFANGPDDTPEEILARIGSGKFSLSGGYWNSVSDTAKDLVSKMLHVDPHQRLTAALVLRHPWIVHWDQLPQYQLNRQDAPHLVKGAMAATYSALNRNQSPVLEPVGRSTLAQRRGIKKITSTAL

In general, IC50 refers to the concentration needed to halve the response being measured. In experiment [1], `O=C(NC1CCCCC1)c1ccc2cc3n(c2c1)CCCNC3=O` yielded an IC50 above 10000 nM.

On to `O=C(Nc1cnc2ccccc2c1)c1ccc2cc3n(c2c1)CCCNC3=O`, for which the concentration for half-maximal inhibition (IC50) in experiment [2] is 340 nM.

On to `C[C@@H]1CNC(=O)c2cc3ccc(C(=O)Nc4cccnc4)cc3n2[C@@H]1C` (relative stereo), for which the midpoint of inhibition in experiment [1], the IC50, lay at 240 nM.

On to `O=C(Nc1ncc[nH]1)c1ccc2cc3n(c2c1)CCCNC3=O`, for which, in experiment [2], it took 290 nM to reach half-maximal inhibition (IC50).

`O=C(Nc1cccnc1)c1ccc2cc3n(c2c1)CCCNC3=O`: the half-inhibitory concentration (IC50) in experiment [2] stood at 1940 nM; in experiment [1] it was 240 nM.

Regarding `C[C@@H]1NC(=O)c2cc3ccc(C(=O)Nc4cccnc4)cc3n2[C@@H]1C` (relative stereo), the half-inhibitory concentration (IC50) in experiment [2] turned out to be 840 nM; in experiment [1], 45 nM.

`O=C(Nc1nc2ccccc2o1)c1ccc2cc3n(c2c1)CCCNC3=O` displayed an IC50 in experiment [2] above 10000 nM.

Compound `NC(=O)c1ccc2cc3n(c2c1)CCCNC3=O` returned an IC50 in experiment [1] of 9100 nM.

As for `O=C(Nc1ccc(Cl)cc1)c1ccc2cc3n(c2c1)CCCNC3=O`, it took 180 nM to reach half-maximal inhibition in experiment [1] (IC50).

`O=C(Nc1cn[nH]c1)c1ccc2cc3n(c2c1)CCCNC3=O` gave an IC50 in experiment [2] above 10000 nM.

For the compound `NC(=O)c1ccccc1NC(=O)c1ccc2cc3n(c2c1)CCCNC3=O`, half-maximal inhibition in experiment [2] (IC50) was put at 560 nM.

With `CC1CNC(=O)c2cc3ccc(C(=O)Nc4cccnc4)cc3n21` (centres undefined), the values for the IC50 in experiment [2] and in experiment [1] were 1630 nM and 170 nM, respectively.

With `NCC1Cn2c(cc3ccc(C(=O)Nc4cccnc4)cc32)C(=O)N1` (centres undefined), the IC50 in experiment [1] turned out to be 970 nM.

For `O=C(Nc1ccccc1)c1ccc2cc3n(c2c1)CCCNC3=O`, in experiment [2], 1930 nM corresponded to half-maximal inhibition (IC50).

In experiment [1], `O=C(Nc1nc2ccccc2s1)c1ccc2cc3n(c2c1)CCCNC3=O` gave an IC50 above 10000 nM.

Compound `O=C(Nc1ccccn1)c1ccc2cc3n(c2c1)CCCNC3=O` had a 50% inhibitory concentration (IC50) in experiment [2] of 2630 nM.

As to `NCC1CNC(=O)c2cc3ccc(C(=O)Nc4cccnc4)cc3n2C1` (centres undefined), the 50% inhibitory concentration (IC50) in experiment [1] was 1800 nM.

With `CC(C)n1ncc2cc(NC(=O)c3ccc4cc5n(c4c3)CCCNC5=O)cnc21`, 840 nM corresponded to half-maximal inhibition in experiment [2] (IC50).

In turn, `O=C(Nc1cccnc1)c1ccc2cc3n(c2c1)CC1(CC1)CNC3=O` had an IC50 in experiment [1] of 410 nM.

Compound `O=C(Nc1nccs1)c1ccc2cc3n(c2c1)CCCNC3=O` showed an IC50 in experiment [1] of 2200 nM.

With `O=C(NCc1cccnc1)c1ccc2cc3n(c2c1)CCCNC3=O`, the IC50 in experiment [2] and in experiment [1] was above 10000 nM each time.

In the case of `O=C(Nc1ncccn1)c1ccc2cc3n(c2c1)CCCNC3=O`, the IC50 in experiment [1] is above 10000 nM.

As for `CC1Cn2c(cc3ccc(C(=O)Nc4cccnc4)cc32)C(=O)N1` (centres undefined), in experiment [1], the IC50 amounted to 350 nM.

Regarding `CC1CCNC(=O)c2cc3ccc(C(=O)Nc4cccnc4)cc3n21` (centres undefined), in experiment [2], the IC50 worked out at 890 nM.

On to `O=C(Nc1nc2ccccc2[nH]1)c1ccc2cc3n(c2c1)CCCNC3=O`, for which the IC50 in experiment [2] was above 10000 nM; in experiment [1], 4 nM.

As to `CC1(C)CNC(=O)c2cc3ccc(C(=O)Nc4cccnc4)cc3n21`, the IC50 turned out to be 1550 nM in experiment [2] and 210 nM in experiment [1].

For `CC1CNC(=O)c2cc3ccc(C(=O)Nc4cccnc4)cc3n2C1` (centres undefined), the values for the 50% inhibitory concentration (IC50) in experiment [2] and in experiment [1] were 4890 nM and 1200 nM, respectively.

For `Cn1nccc1NC(=O)c1ccc2cc3n(c2c1)CCCNC3=O`, in experiment [1], the IC50 is above 1000 nM.

For `O=C(Nc1ccc2ccccc2n1)c1ccc2cc3n(c2c1)CCCNC3=O`, the IC50 worked out at 1130 nM in experiment [2] and 68 nM in experiment [1].

`O=C(Nc1ccncc1)c1ccc2cc3n(c2c1)CCCNC3=O`: the concentration for half-maximal inhibition (IC50) stood at 620 nM in experiment [2] and 34 nM in experiment [1].

In experiment [1], `CC1CCn2c(cc3ccc(C(=O)Nc4cccnc4)cc32)C(=O)N1` (centres undefined) registered an IC50 of 2500 nM.

For the compound `O=C(Nc1cccnc1)c1ccc2cc3n(c2c1)CCNC3=O`, the IC50 is above 10000 nM in experiment [2] and 730 nM in experiment [1].

For the compound `O=C(Nc1cccnc1)c1ccc2cc3n(c2c1)CC1(CCOCC1)CNC3=O`, the IC50 in experiment [1] is above 10000 nM.

With `C[C@@H]1[C@@H](C)NC(=O)c2cc3ccc(C(=O)Nc4cccnc4)cc3n21` (relative stereo), inhibition in experiment [1] was half-maximal at 871 nM (IC50).
